# Measurements: ChEMBL document CHEMBL1773057, “Design, synthesis and in vitro antimicrobial evaluation of novel Imidazo[1,2-a]pyridine and imidazo[2,1-b][1,3]benzothiazole motifs” (2011)
# Assays:
# Format in all cases: functional
# [1] = tested on: Pseudomonas aeruginosa; experiment: Antimicrobial activity against Pseudomonas aeruginosa after 24 hrs by broth microdilution method
# How it was run: (§1)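 Broth microdilution. Bacteria were grown on Mueller-Hinton agar and diluted in Mueller-Hinton broth. Compounds were made as 1000 µg/mL stocks in 50% DMSO/H₂O and added to wells as two-fold dilutions starting at 500 µg/mL, then inoculated. Sealed plates were incubated at 37 °C for 24 h in a humid chamber. MIC was the lowest concentration with no visible turbidity.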
# [2] = tested on: Klebsiella aerogenes; experiment: Antimicrobial activity against Enterobacter aerogenes after 24 hrs by broth microdilution method; how it was run: as §1
# [3] = tested on: Staphylococcus aureus; experiment: Antimicrobial activity against Staphylococcus aureus after 24 hrs by broth microdilution method; how it was run: as §1
# [4] = tested on: Enterococcus faecalis; experiment: Antimicrobial activity against Enterococcus faecalis after 24 hrs by broth microdilution method; how it was run: as §1
# [5] = tested on: Priestia megaterium; experiment: Antimicrobial activity against Bacillus megaterium after 24 hrs by broth microdilution method; how it was run: as §1
# [6] = tested on: Candida albicans; experiment: Antimicrobial activity against Candida albicans after 48 hrs by broth microdilution method
# How it was run: (§2)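 Fungi were grown on Sabouraud dextrose agar. Inocula were prepared in Sabouraud liquid medium at 37 °C for 12 h, then diluted in RPMI-1640 with L-glutamine, MOPS-buffered at pH 7. Compounds were made as 1000 µg/mL stocks in 50% DMSO/H₂O and tested as two-fold dilutions from 500 µg/mL. Sealed plates were incubated at 37 °C for 48 h in a humid chamber. MIC was the lowest concentration without visible turbidity.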
# [7] = tested on: Candida parapsilosis; experiment: Antimicrobial activity against Candida parapsilosis after 48 hrs by broth microdilution method; conditions: Lodderomyces parapsilosis; how it was run: as §2
# [8] = tested on: Aspergillus flavus; experiment: Antimicrobial activity against Aspergillus flavus after 48 hrs by broth microdilution method; how it was run: as §2
# [9] = tested on: Nannizzia gypsea; experiment: Antimicrobial activity against Microsporum gypseum after 48 hrs by broth microdilution method; how it was run: as §2
# [10] = tested on: Escherichia coli; experiment: Antimicrobial activity against Escherichia coli after 24 hrs by broth microdilution method; how it was run: as §1
Structure (SMILES),MIC [1] [µg/mL],MIC [2] [µg/mL],MIC [3] [µg/mL],MIC [4] [µg/mL],MIC [5] [µg/mL],MIC [6] [µg/mL],MIC [7] [µg/mL],MIC [8] [µg/mL],MIC [9] [µg/mL],MIC [10] [µg/mL]
Fc1ccc(Nc2c(-c3cnc4ccc(Br)cc4c3)nc3ccc(-c4nnc(-c5ccc(F)cc5)o4)cn23)cc1,0.75,0.41,0.46,1.38,2.21,1.22,1.35,1.32,1.14,0.75
Fc1ccc(Nc2c(-c3c[nH]c4ccc(Br)cc34)nc3ccc(-c4nc5ccc(F)cc5[nH]4)cn23)cc1,1.51,1.15,1.12,1.36,1.43,11.3,10.4,12.2,9.14,1.12
O=[N+]([O-])c1ccc(-c2nnc(-c3ccc4nc(-c5c[nH]c6ccc(Br)cc56)c(Nc5ccc(F)cc5)n4c3)o2)cc1,2.45,3.13,2.45,2.11,4.34,6.63,5.71,8.31,11.2,3.32
Cc1ccc2nc(-c3ccc4nc(-c5cnc6ccc(Br)cc6c5)c(Nc5ccc(F)cc5)n4c3)[nH]c2c1,5.45,5.35,7.43,7.34,7.54,16.4,15.5,15.4,17.5,6.21
C=CC1=C(C(=O)O)N2C(=O)[C@@H](NC(=O)/C(=N\OCC(=O)O)c3csc(N)n3)[C@H]2SC1 [CEFIXIME],16.4,27.1,34.6,28.6,126,,,,,2.12
COc1ccc2ncc(-c3nc4sc5cc(F)ccc5n4c3Nc3ccc(F)cc3)cc2c1,11.9,13.4,12.4,11.2,19.1,11.2,13.6,15.3,17.5,10.4
Fc1ccc(Nc2c(-c3c[nH]c4ccc(Br)cc34)nc3ccc(-c4ncc(-c5ccc(F)cc5)[nH]4)cn23)cc1,0.52,0.17,0.23,1.96,1.13,3.21,4.61,3.25,8.12,0.42
Fc1ccc(Nc2c(-c3c[nH]c4ccc(F)cc34)nc3sc4cc(F)ccc4n23)cc1,0.11,0.23,0.18,0.41,1.52,1.15,1.24,1.15,1.23,0.14
O=[N+]([O-])c1ccc(-c2cnc(-c3ccc4nc(-c5c[nH]c6ccc(Br)cc56)c(Nc5ccc(F)cc5)n4c3)[nH]2)cc1,2.11,2.35,2.52,3.17,4.24,8.72,6.22,9.35,7.44,2.13
Cc1ccc(-c2nnc(-c3ccc4nc(-c5c[nH]c6ccc(Br)cc56)c(Nc5ccc(F)cc5)n4c3)o2)cc1,5.64,4.42,3.13,7.56,6.44,11.6,10.4,6.55,13.4,6.72
O=[N+]([O-])c1ccc(-c2nnc(-c3ccc4nc(-c5cnc6ccc(Br)cc6c5)c(Nc5ccc(F)cc5)n4c3)o2)cc1,1.58,1.27,1.45,2.13,3.11,6.4,5.34,7.15,8.27,1.72
Fc1ccc(Nc2c(-c3cnc4ccc(F)cc4c3)nc3sc4cc(F)ccc4n23)cc1,0.15,0.34,0.26,0.21,0.83,1.12,1.14,1.23,1.2,0.23
Fc1ccc(Nc2c(-c3c[nH]c4ccc(Br)cc34)nc3sc4cc(F)ccc4n23)cc1,0.53,0.32,0.18,0.87,1.69,2.23,2.32,2.13,3.15,0.44
COc1ccc2[nH]cc(-c3nc4sc5cc(F)ccc5n4c3Nc3ccc(F)cc3)c2c1,18.5,17.8,17.4,19.5,23.4,17.5,16.6,15.5,19.6,19.7
